Laboratory results as given in ChEMBL document CHEMBL1122609, “N-allyl analogues of phencyclidine: chemical synthesis and pharmacological properties” (J Med Chem, 1984).

Tests used:
[1] = organism: Mus musculus; experiment: Acute toxicity relative to PCP was reported.; type: organism-based; conditions: in vivo
[2] = test system: Mus musculus; experiment: Percent failing the test was reported at dose 13.2 umol/kg (experiment 1); type: functional
[3] = test system: Mus musculus; experiment: Percent failing the test was reported at dose 9.60 umol/kg (experiment 2); type: functional
[4] = organism: Mus musculus; experiment: Effective dose for the degree of motor incoordination in untrained mice; type: functional
Method in brief: (§1)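 Male HAP ICR Swiss mice, 25-30 g, pre-screened for passing. Dosing ip in 0.9% NaCl as a solution or fine suspension, 0.01 mL/g, 4-6 doses, six mice per dose, repeated on 2-4 more days. Platform rotated 180° at 5-120 min. Falling, or failing to climb within 60 s, scored.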

[5] = organism: Mus musculus; experiment: Relative potency was determined using mouse platform test of Coughenour et al.; type: functional; method in brief: as §1
[6] = test system: Mus musculus; experiment: Lethal dose (LD50) determined by the Litchfield and Wilcoxon method was reported; type: functional
Method in brief: (§2)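 Male HAP ICR Swiss mice, 25-35 g, in groups of six, given ip doses. Deaths counted at 24 h after injection. LD50 estimated by Litchfield–Wilcoxon probit analysis, as for ED50.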

[7] = target: Muscarinic acetylcholine receptor; experiment: Dissociation constant towards Muscarinic acetylcholine receptor was determined by using [3H]4NMPB as radioligand; type: protein assay
Method in brief: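 Competition binding with [3H]-4NMPB in the S1 supernatant of mouse-brain homogenate, with and without test compound at various concentrations. Nonspecific binding determined and subtracted. KD calculated from the difference in binding.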

[8] = Ratio of failed to the tested was reported at dose 16.0 umol/kg (experiment 1); out of 6; type: functional
[9] = Ratio of failed to the tested was reported at dose 19.0 umol/kg (experiment 2); out of 6; type: functional
[10] = Ratio of half life (protection) to the control was reported at a concentration 0 M; type: ADME
Method in brief: (§3)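 Horse-serum BChE (3 units/mg), Ellman method: 0.025 unit with acetylthiocholine 1.87 × 10^-3 M in 0.1 M phosphate buffer pH 7.4 at 25 °C, absorbance at 412 nm followed over time. Enzyme preincubated 3 min with test compound. DFP 2.5 × 10^-8 M then added. Aliquots assayed for residual activity at various times. Pseudo-first-order constant used to obtain k2 = ln(A0/At)/([I]t).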

[11] = Ratio of half life (protection) to the control was reported at a concentration 4*10e-5 M; type: ADME; method in brief: as §3
[12] = Ratio of half life (protection) to the control was reported at a concentration 4*10e-6 M; type: ADME; method in brief: as §3
[13] = Ratio of half life (protection) to the control was reported at a concentration 8*10e-6 M; type: ADME; method in brief: as §3
[14] = organism: Mus musculus; experiment: Compound was evaluated for acute toxicity relative to compound PCP; type: organism-based; conditions: in vivo
[15] = test system: Mus musculus; experiment: Compound was evaluated for lethal dose (LD50) by the Litchfield and Wilcoxon method; type: functional; method in brief: as §2
[16] = Ratio of failed to the tested was reported at dose 13.2 umol/kg (experiment 1); out of 6; type: functional
Method in brief: (§4)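 Male HAP ICR Swiss mice (20-30 g) pre-screened on the mouse platform test. PCP was given ip in 0.9% NaCl (0.01 mL/g). The platform was rotated 180° within 10 s, and mice were scored over 60 s for falling off, failing to reach the top, or reaching the top. Testing was at 5-120 min post-injection. The read-out was the number failing out of the number tested.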

[17] = Ratio of failed to the tested was reported at dose 9.60 umol/kg (experiment 2); out of 24; type: functional; method in brief: as §4
[18] = Ratio of half life (protection) to the control was reported at a concentration 4*10e-7 M; type: ADME; method in brief: as §3
[19] = Ratio of failed to the tested was reported at dose 26.0 umol/kg (experiment 1); out of 6; type: functional
Method in brief: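 Male HAP ICR Swiss mice (20-30 g), six per group, pre-screened on the platform test. An N-allyl analogue in 0.9% NaCl was given ip, and PCP ip followed 5 min later. The platform was rotated 180° within 10 s, and mice were scored over 60 s for falling off or reaching the top. Testing was at 5-120 min post-injection. The read-out was the number failing out of the number tested.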

[20] = Ratio of failed to the tested was reported at dose 29.0 umol/kg (experiment 2); out of 6; type: functional
[21] = Ratio of half life (protection) to the control was reported at a concentration 9*10e-7 M; type: ADME; method in brief: as §3
[22] = Ratio of failed to the tested was reported at dose 12.4 umol/kg (experiment 1); out of 12; type: functional
[23] = Ratio of failed to the tested was reported at dose 15.2 umol/kg (experiment 2); out of 12; type: functional
[24] = organism: Mus musculus; experiment: Compound was evaluated for acute toxicity relative to PCP; type: organism-based; conditions: in vivo
[25] = test system: Mus musculus; experiment: Percent failing the test was reported at dose 9.60 umol/kg (experiment 1); type: functional
[26] = Ratio of failed to the tested was reported at dose 9.60 umol/kg (experiment 2); out of 6; type: functional
[27] = Ratio of half life (protection) to the control was reported at a concentration 2*10e-6M; type: ADME
Method in brief: (§5)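 Horse serum BChE (0.5 unit/mL) was incubated 3 min with the compound, then DFP was added at 2.5 × 10^-8 M, 25 °C. Residual activity was measured in aliquots over time by the Ellman method: acetylthiocholine 1.87 × 10^-3 M, 0.1 M phosphate pH 7.4, absorbance at 412 nm. Inactivation was fitted as pseudo-first-order.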

[28] = Ratio of half life (protection) to the control was reported at a concentration 3*10e-6 M; type: ADME; method in brief: as §5

Structure (SMILES)	Acute toxicity [1]	Activity [2]	Activity [3]	ED50 [4]	Relative potency [5]	LD50 [6]	Kd [7]	Ratio [10]	Ratio [12]	Ratio [13]	Ratio [16]	Ratio [18]	also measured
C=CCN(C)C1(c2ccccc2)CCCCC1	0.5	100%	100%	27.2 µmol/kg	0.41	516 µmol/kg	15 µM	1	2.15	2.21			Ratio [8]: 6; Ratio [9]: 6; Ratio [11]: 7.76
c1ccc(C2(N3CCCCC3)CCCCC2)cc1 [PHENCYCLIDINE]		33.3%	45.8%	9.6 µmol/kg	1		9.1 µM	1	4.48	1.73	2	1.26	Acute toxicity [14]: 1; LD50 [15]: 258 µmol/kg; Ratio [17]: 11
C=CCN(CC=C)C1(c2ccccc2)CCCCC1		100%	100%	35.6 µmol/kg	0.27		25 µM	1	5.89			1.18	Ratio [19]: 6; Ratio [20]: 6; Ratio [21]: 2.12
C=CCN(CC)C1(c2ccccc2)CCCCC1	0.59	83%	83%	22.6 µmol/kg	0.42	441 µmol/kg	14 µM	1	5.11	1.71		1.33	Ratio [22]: 10; Ratio [23]: 10
C=CCNC1(c2ccccc2)CCCCC1		100%		20.4 µmol/kg	0.55	344 µmol/kg	70 µM	1	2.61	2.35	6		Acute toxicity [24]: 0.75; Activity [25]: 83%; Ratio [26]: 5; Ratio [27]: 1.22; Ratio [28]: 1.71
CCNC1(c2ccccc2)CCCCC1 [ETICYCLIDINE]								1	2.6	2.52		0.95	
